From PubChem BioAssay
MC4R ag barr = activates human MC4R beta-arrestin recruitment; P32245; U2OS MC4R beta-arrestin complementation, luminescence; percent of melanotan II response, DMSO zero; activation, % at 8.9 µM; 0.98% of 360,000 active; AID 540308;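 active = activation above a per-plate cutoff, the mean activation of sample wells on that plate plus 3 SD, cut at about 8% in these data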
Target sequence (P32245 whole entry, looked up): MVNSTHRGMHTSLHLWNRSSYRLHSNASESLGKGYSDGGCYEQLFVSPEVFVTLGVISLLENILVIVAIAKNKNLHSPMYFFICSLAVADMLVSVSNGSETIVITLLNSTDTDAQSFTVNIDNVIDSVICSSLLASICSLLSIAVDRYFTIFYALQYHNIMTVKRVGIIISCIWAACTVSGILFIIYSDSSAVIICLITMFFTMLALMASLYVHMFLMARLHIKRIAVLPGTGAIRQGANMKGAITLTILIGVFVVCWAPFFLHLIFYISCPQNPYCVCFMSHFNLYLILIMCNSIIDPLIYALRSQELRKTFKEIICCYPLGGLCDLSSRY
Myeloid diff MLP = compounds promoting myeloid differentiation; ER-HoxA9 myeloid progenitors, lysozyme-GFP differentiation, flow cytometry; calls only at 10 µM; 1% of 360,000 active;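 active = normalized GFP-positive differentiation at or above the plate's own cutoff, the solvent-only control mean plus 3 SD; inconclusive = no clear call, values can overlap the other calls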;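 note: cells exposed to compound for four days before flow analysis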
EBI2 antag = blocks human EBI2 receptor beta-arrestin signaling | AID 651636 | P32249 | EBI2 beta-arrestin recruitment, luminescence, 7a,25-OHC stimulated | inhibition, % at 5 µM | 0.81% of 360,000 active; in the data active = inhibition above about 38%;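 note: enzyme fragment complementation signal reports receptor beta-arrestin coupling in cells; 0% = agonist plus DMSO wells and 100% = wells without agonist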
MC4R antag cAMP = human MC4R antagonism in cAMP assay. P32245. MC4R-expressing cells, MTII-stimulated cAMP, LANCE TR-FRET. inhibition, % at 6.5 µM. 0.48% of 360,000 active;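 active = inhibition above its plate's cutoff, the mean of tested wells on that plate plus 3 SD, cut at about 29% in these data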;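 note: 0% = Melanotan II alone and 100% = Melanotan II plus saturating MCL0020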
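System – human MC4R-expressing U2OS cells · Also added – Melanotan II · Dosing – one concentration, 6.5 µM nominal · Timing – 30-min compound, 1-h challenge, 1-h detection, room temperature · Measured by – Eu-cAMP/anti-cAMP TR-FRET, emission 671 nm · Replicates – singlicate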
Granule exo inh = lytic granule exocytosis inhibition. TALL-104 LAMP-1 surface exposure, flow cytometry; cells stimulated with thapsigargin and PMA. inhibition, % at 10 µM. 0.66% of 360,000 active. AID 651702;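 active = inhibition above about 55%, limit read from the data; inconclusive = no clear call, values can overlap the other calls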
Granule exo CP1 = blocks lytic granule exocytosis. shares compounds with Granule exo inh. TALL-104 cells, LAMP-1 externalization, flow cytometry; stimulated with PMA plus thapsigargin. inhibition, % at 10 µM. 11% of 1,500 active; in the data active = inhibition above about 60%;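 note: 0% = stimulated vehicle wells and 100% = unstimulated wells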
* = called active by the depositor; i = inactive; ? = inconclusive; · = no result shown. Hits are enriched below; roughly 3.7% of the tested compounds scored in any of these assays.

SMILES	MC4R ag barr	Myeloid diff MLP	EBI2 antag	MC4R antag cAMP	Granule exo inh	Granule exo CP1
CSc1cccc(NC(=O)c2cccc3cccnc23)c1	0.6	i	13.7	12.7	81.8*	-14.3
Cc1c(N=C2N=C(NC(=O)Nc3ccc(Cl)cc3)c3ccccc32)c(=O)n(-c2ccccc2)n1C	4.3	i	8.4	0.4	-0.1	·
CSCCC(C(=O)NC1CCCC1)n1c(C2CC2)nc2ccccc21 (stereo not given)	·	i	1.1	·	4.9	·
CC(C)(C)[C@@H]1COC(=O)[C@@H](Cc2ccc(F)cc2)C/C=C\C[C@H](CC(=O)N(CCO)Cc2ccccc2)C(=O)N1	0.6	i	-1.6	1.2	56.9*	-15.8
Cc1ccc(N2CCN(S(=O)(=O)c3ccc4oc(=O)ccc4c3)CC2)c(C)c1	3.0	?	-4.4	19.7	86.4*	-13.4
Cc1ccc2oc(NC3=NC4(CCCC4)C4=C(CCCC4=O)N3)nc2c1	-0.3	i	39.9	6.4	-3.6	·
CCNC(=O)C[C@@H]1C=C[C@@H](NS(=O)(=O)c2ccc(F)cc2)[C@@H](CO)O1	·	i	-14.7	·	2.1	·
CCCC(=O)Nc1ccc2c(c1)Cc1ccccc1-2	0.8	i	-2.0	-8.1	20.1	·
O=C(NC(=S)Nc1ccc(CN2CCOCC2)cc1)c1ccc(-c2cccc(Cl)c2)o1	-2.4	i	22.7	21.1	58.3*	25.1
CCSc1nnc(-c2ccncc2)o1	-2.4	i	6.5	3.4	4.9	·
COc1ccc(NC(=O)CSc2nnc(N)s2)cc1S(=O)(=O)N1CCCCC1	-0.3	i	-11.2	-1.3	-1.6	·
CCC(=C(c1ccc(OC)cc1)c1ccc(OC)cc1)c1cn(CC(O)CN2CCN(C)CC2)c2ccccc12 (stereo not given)	2.5	i	0.1	-1.7	88.8*	83.1*
O=C(CCSCc1ccc(Cl)cc1)NCCc1ccccc1	-1.1	i	-0.8	2.2	-4.1	·
CCN(CC)c1ccc(/C=C2\CCC(/C=C(/C#N)C(=O)Nc3ccccc3F)=C2N2CCOCC2)cc1	-1.2	i	26.8	-3.6	-17.3	·
CCCCN1CC(=O)N2[C@H]3c4cc(Cl)ccc4OC[C@@H]3[C@H](c3ccccc3)[C@]2(C)C1=O	5.5	i	8.4	10.4	-0.7	·
CCCCCCOC(=O)c1ccc(N)cc1	3.8	i	-45.3	-5.0	-1.5	·
Cc1ccc(C)c(CN2C(=O)CSc3ccc(C(=O)NCC(C)CN4CCC(C)CC4)cc32)c1 (stereo not given)	-1.0	i	11.7	0.2	76.9*	3.8
CC(C)(C)SCCNC(=O)COc1ccc(Cl)cc1	-0.3	i	32.8	6.9	1.7	·
CCN(CC)c1ccc2cc(C(N)=O)c(=N)oc2c1	-2.8	i	0.9	6.6	-4.7	·
O=C(CSc1ncnc2scc(-c3ccccc3)c12)N1CCN(Cc2ccc3c(c2)OCO3)CC1	-2.8	i	2.5	-2.0	-2.9	·
Cc1cccc(CN2CCC(C(=O)Nc3cccc(-c4cccc(F)c4)c3)CC2)n1	0.5	i	-5.3	2.4	61.8*	-8.2
Fc1ccc(CN2CCN(c3ncnc4scc(-c5ccccc5)c34)CC2)cc1	4.8	i	7.1	4.5	74.5*	-5.2
COCCNC(=S)N(CCc1c(C)[nH]c2ccc(F)cc12)Cc1ccco1	0.1	i	17.2	-0.8	62.8*	-13.7
CN(C)CCCn1c(=S)[nH]c2ccccc2c1=O	-0.1	i	-6.2	1.5	-0.1	·
COc1ccc(OC)c(-c2csc(NC(=O)Cc3ccc(F)cc3)n2)c1	-0.3	i	7.2	-11.2	96.8*	-12.3
SMILES	MC4R ag barr	Myeloid diff MLP	EBI2 antag	MC4R antag cAMP	Granule exo inh	Granule exo CP1
CC(c1cccs1)N(C)Cc1nc(CCc2ccccc2)no1 (stereo not given)	-0.8	i	6.9	3.7	-2.1	·
NS(=O)(=O)c1ccc(CCNC(=O)c2ccc[nH]c2=S)cc1	-1.1	i	-7.0	1.3	-4.2	·
CCN1CCN(c2ccc(NC(=O)CCc3c(C)nc4c(-c5ccccc5)c(C)nn4c3C)cc2)CC1	-0.1	i	-7.4	10.2	56.1*	28.2
CC1=C(C(=O)N2CCCCCC2)CC(CC(=O)NCc2cccc3ccccc23)C(=O)N1CCC1=CCCCC1 (stereo not given)	·	i	39.2	·	58.1*	-5.9
S=c1nccc(-c2ccc3c(c2)CCO3)[nH]1	-0.3	i	-0.4	2.2	59.2*	-12.4
COc1ccccc1N1CCN(C(=O)c2cc(=O)c3c(C)cc(C)cc3o2)CC1	-0.1	i	13.8	-2.8	6.3	·
CCOC(=O)C1Nc2c(cc(C(F)(F)F)cc2[N+](=O)[O-])C2c3ccccc3CC12 (stereo not given)	1.2	i	1.5	4.5	76.4*	-12.6
CCC(CC)C(=O)Nc1ccc(Sc2ccc([N+](=O)[O-])cc2)cc1	0.5	i	8.2	-0.5	55.6*	-0.5
CC(=O)Nc1ccc(S(=O)(=O)NCCSCc2c(Cl)cccc2Cl)cc1	0.2	i	13.7	0.9	-2.5	·
COc1ccc(NC(=O)C2C(c3ccccc3)C2(Cl)Cl)c(OC)c1 (stereo not given)	1.0	i	3.8	-1.4	66.3*	-14.3
Cc1cc(C(=O)N(C)CC(=O)Nc2ccccc2C(F)(F)F)c(C)o1	-2.0	i	-5.2	5.3	61.7*	-14.4
CCOC(=O)C1(C)CCCN(C(=O)c2ccc3c(c2)CCO3)C1 (stereo not given)	1.1	i	-2.8	-1.9	-1.9	·
COc1ccc(C(C)=O)c(Oc2ccc(S(=O)(=O)N3CCOCC3)cn2)c1	-2.2	i	-16.3	-3.5	-2.3	·
COc1ccc(CC(N)c2csc(NC(=O)c3ccc(OC)cc3)n2)cc1 (stereo not given)	-0.1	i	5.7	-0.9	-4.6	·
c1ccc(-c2csc3ncnc(N4CCN(Cc5ccc6c(c5)OCO6)CC4)c23)cc1	1.9	i	21.2	11.7	76.5*	-4.2
CCCCC(=O)Nc1nc(C)c(-c2csc(Nc3ccccc3OC)n2)s1	-2.6	i	-0.6	4.5	57.0*	-14.3
O=C(Nc1ccccc1-c1nc2ccccc2s1)c1ccco1	-0.5	i	1.7	12.6	70.7*	-1.7
NC(=O)c1ccc(NC(=O)COC(=O)CCC2CCCCC2)cc1	1.4	i	3.1	6.6	0.8	·
COc1ccccc1-c1csc(C(O)c2ccc(F)c(F)c2)n1 (stereo not given)	0.2	i	7.4	4.3	0.4	·
Cc1ccc(-n2ncc3c(=O)n(-c4cccc(C)c4)c(=O)[nH]c32)cc1	-2.2	i	-0.1	9.0	-4.5	·
CCCCC(=O)c1ccc(OC(=O)c2ccc([N+](=O)[O-])cc2)cc1	-1.8	i	3.8	1.3	3.7	·
C(=C\c1nc(N2CCCCCC2)c2ccccc2n1)/c1ccccc1	-2.9	i	31.6	2.1	58.2*	32.0
